In paper PMC6510378 (Clinical and Translational Science, 2019):

Key:
[1] = tested on: models of neuropathic and dysfunctional pain; conditions: rats; cited from earlier work
MAD study part 2 = type: in vivo, human
Procedure, shortened: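 Healthy young non-Japanese adults, open-label oral dosing. 0.7 or 2 mg was given as a single dose on day 1, then after a 6-day washout once daily. 0.4 mg was given once daily on days 1–14. 0.2 mg followed a 3 mg loading dose on day 1, days 2–14. PK doses were given fasted 10 h, with no food for 4 h. Plasma drug was measured by validated HPLC-MS/MS, with below-limit values set to zero. AUClast was reported where AUCinf was not calculable.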

11β‐HSD2 [2] = target: T1, 11β‐HSD2 (Homo sapiens, UniProt P80365); experiment: Urine 11β-HSD2 activity; type: in vivo; conditions: up to 50 mg q.d. for 14 days
T1 sequence (P80365 1-405): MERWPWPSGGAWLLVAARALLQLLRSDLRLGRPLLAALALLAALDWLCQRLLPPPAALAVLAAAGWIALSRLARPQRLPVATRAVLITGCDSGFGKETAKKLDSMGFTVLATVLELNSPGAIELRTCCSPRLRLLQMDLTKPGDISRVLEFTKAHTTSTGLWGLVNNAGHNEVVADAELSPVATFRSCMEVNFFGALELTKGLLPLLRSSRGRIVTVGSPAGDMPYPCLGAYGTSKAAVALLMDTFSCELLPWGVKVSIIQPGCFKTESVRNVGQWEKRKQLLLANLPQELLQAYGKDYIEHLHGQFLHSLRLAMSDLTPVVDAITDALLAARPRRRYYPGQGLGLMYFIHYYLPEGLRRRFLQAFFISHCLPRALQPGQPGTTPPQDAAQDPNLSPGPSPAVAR
Procedure, shortened: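 Renal 11β-HSD2 activity was taken as the urinary cortisol/cortisone ratio. Subjects were healthy young Japanese, young non-Japanese and elderly non-Japanese adults on oral placebo or drug (10, 20 or 50 mg), single dose day 1 then once daily on days 5–18. The ratio was assessed on days 1 and 18.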

[3] = mice, available in vivo pharmacology data; cited from earlier work
[4] = Safety and tolerability, SAD study; type: in vivo, human
Procedure, shortened: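 Safety was assessed from treatment-emergent adverse events: nature, frequency, severity, onset/offset and relatedness to study drug, coded by MedDRA system organ class. Also assessed were haematology, serum chemistry, urinalysis, physical examination with vital signs, and ECGs. CNS scales used were Bond and Lader VAS, ARCI-49 and Profile of Mood States. Data were summarized descriptively.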

human 11β‐HSD1 = conditions: competitive binding; ref Internal study reports 3662‐PH‐0001 and 3662‐PH‐0001‐0004; cited from earlier work
11β‐HSD1 = 11β‐HSD1 (Homo sapiens, UniProt P28845); experiment: Urine 11β-HSD1 activity; type: in vivo
11β‐HSD1, sequence (P28845 whole entry): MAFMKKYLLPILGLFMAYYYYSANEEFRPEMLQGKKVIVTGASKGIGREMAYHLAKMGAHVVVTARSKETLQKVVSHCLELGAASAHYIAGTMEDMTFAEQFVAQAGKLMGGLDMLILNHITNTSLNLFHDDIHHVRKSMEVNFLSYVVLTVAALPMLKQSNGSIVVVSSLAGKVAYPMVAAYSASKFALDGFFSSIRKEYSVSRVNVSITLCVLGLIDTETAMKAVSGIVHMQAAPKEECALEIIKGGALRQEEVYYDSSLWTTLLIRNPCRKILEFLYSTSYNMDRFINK
Procedure, shortened: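 Hepatic 11β-HSD1 activity was taken as the urinary ratio of (5α + 5β)-tetrahydrocortisol to tetrahydrocortisone. In the single-dose study, urine was collected predose to 72 h. In the high-dose multiple-dose part, cumulative amounts excreted were measured on days 1 and 18. In the low-dose part, first morning void samples were used, with baseline on day –1 and follow-up through days 16–21 and day 28.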

4-week toxicology = type: in vivo; conditions: 4-week toxicology data, most sensitive species (rat)
11β‐HSD2 [5] = conditions: at concentrations < 3,000 nM; ref Internal study reports 3662‐PH‐0001 and 3662‐PH‐0001‐0004; cited from earlier work
[6] = tested on: hypothalamic‐pituitary‐adrenal (HPA) axis; experiment: HPA axis endocrine markers; type: in vivo, human
Procedure, shortened: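 Healthy young non-Japanese adults, open-label low-dose part. 0.7 or 2 mg was given as a single oral dose on day 1, then after a 6-day washout once daily. 0.4 mg was given once daily on days 1–14. 0.2 mg followed a 3 mg loading dose on day 1, days 2–14. Baseline urine endocrine markers were taken day –1. Urine cortisol came from first morning void. ACTH and DHEA-s were plasma. Follow-up sampling ran days 16–21 and day 28.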

[7] = MAD part 2, day 1 single dose 0.7 mg, young non-Japanese, n=6
[8] = MAD part 2, day 1 single dose 2 mg, young non-Japanese, n=2
[9] = MAD part 2, last day of q.d. 14 days 0.4 mg, young non-Japanese, n=2
[10] = MAD part 2, last day of q.d. 14 days 0.4 mg, young non-Japanese, n=4
[11] = MAD part 2, last day of q.d. 14 days 0.7 mg, young non-Japanese, n=1
[12] = MAD part 2, last day of q.d. 14 days 0.7 mg, young non-Japanese, n=6
[13] = MAD part 2, last day of q.d. 14 days 2 mg, young non-Japanese, n=4
[14] = MAD part 2, last day of q.d. 14 days 2 mg, young non-Japanese, n=5

## Cn1c(-c2ccc(C(N)=O)cc2F)nnc1C(C)(C)Oc1c(F)cc(Cl)cc1F [ASP3662]
[1]
  analgesic effects: significant analgesic effects
MAD study part 2; 0.2 and 0.4 mg, despite 3‐mg loading dose in 0.2‐mg group
  steady state after 14 days of q.d. dosing: not fully reached
MAD study part 2; [7]
  AUCinf (AUClast values presented, footnote a), Mean (SD): 0.2437 (0.4421) ng·hour/mL
  AUCinf (AUClast values presented, footnote a), Median: 0.01242 ng·h/mL
  AUCinf (AUClast values presented, footnote a), Min–max: 0 to 1.11 ng·h/mL
MAD study part 2; [8]
  CL/F, Mean (SD): 42.21 (6.917) L/hour
  CL/F, Median: 42.21 L/h
  CL/F, Min–max: 37.3 to 47.1 L/h
  VzF, Mean (SD): 5,472 (1,378) L
  VzF, Median: 5,472 L
MAD study part 2; [9]
  VzF, Mean (SD): 2,516 (45.89) L
  VzF, Median: 2,516 L
  VzF, Min–max: 2,484–2,549 L
MAD study part 2; [10]
  CL/F, Mean (SD): 10.83 (0.7639) L/hour
  CL/F, Median: 10.83 L/h
  CL/F, Min–max: 9.90 to 11.8 L/h
  Ctrough, Mean (SD): 1.072 (0.1719) ng/mL
  Ctrough, Median: 1.053 ng/mL
  Ctrough, Min–max: 0.918 to 1.26 ng/mL
MAD study part 2; [11]
  VzF, Mean (SD): 3,677 (NC) L
  VzF, Median: 3,677 L
  VzF, Min–max: 3,677–3,677 L
MAD study part 2; [12]
  CL/F, Mean (SD): 11.44 (2.349) L/hour
  CL/F, Median: 11.34 L/h
  CL/F, Min–max: 7.45 to 14.2 L/h
  Ctrough, Mean (SD): 1.389 (0.3190) ng/mL
  Ctrough, Median: 1.234 ng/mL
  Ctrough, Min–max: 1.10 to 1.83 ng/mL
MAD study part 2; [13]
  VzF, Mean (SD): 1,231 (547.6) L
  VzF, Median: 1,165 L
  VzF, Min–max: 715–1,880 L
MAD study part 2; [14]
  CL/F, Mean (SD): 9.41 (1.208) L/hour
  CL/F, Median: 9.139 L/h
  CL/F, Min–max: 8.23 to 11.4 L/h
  Ctrough, Mean (SD): 3.493 (1.166) ng/mL
  Ctrough, Median: 3.437 ng/mL
  Ctrough, Min–max: 1.80 to 5.03 ng/mL
11β‐HSD2 [2]
  change in urinary cortisol to cortisone ratio relative to PBO: no noteworthy changes
[3]
  minimal pharmacological active oral dose: 0.03 mg/kg
[4]; after a single dose of 6 mg
  clinically relevant finding (vital signs): clinically significant orthostatic hypotension
[4]; single oral doses up to 60 mg
  overall safety and tolerability: safe and well tolerated
Human 11β‐HSD1
  Ki: 5.3 nM
11β‐HSD1; 16 days after discontinuation of multiple doses, even lowest dose 0.2 mg
  return of 11β‐HSD1 activity to baseline: incomplete
11β‐HSD1; clinical PD data referred to in the dose rationale
  dose achieving full inhibition of peripheral 11β‐HSD1: 3 mg
11β‐HSD1; multiple daily doses
  dose achieving full inhibition of 11β‐HSD1: ≥ 2 mg
11β‐HSD1; nadir at doses of 2 mg and above
  11β‐HSD1 activity ratio at maximal inhibition: ~ 0.1 ratio
4-week toxicology
  maximum recommended starting dose derived from the no observed adverse effect level: 10 mg
11β‐HSD2 [5]
  inhibition of 11β‐HSD2: no inhibition
[6]; MAD part 2, low dose
  effects on ACTH, DHEA‐s and 24‐hour total urine glucocorticoids: activation of the HPA axis
[6]; despite full 11β‐HSD1 inhibition, part 2 low dose
  effect on urine cortisol levels: no significant effects
